Measurements reported in ChEMBL document CHEMBL4368869, “'Second-generation' 1,2,3-triazole-based inhibitors of Porphyromonas gingivalis adherence to oral streptococci and biofilm formation” (Medchemcomm, 2019).

Each compound was assayed on TIGK (assay: Cytotoxicity against human TIGK cells assessed as increase in LDH release at 5 to 60 uM after 18 hrs by LDH release assay).
Type: cell-based
Outline: (§1)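 Immortalized gingival keratinocytes (TIGK) are seeded at 4000 cells/well, grown 24 h, then exposed 18 h to compound in fresh medium. Supernatant is mixed with LDH substrate for 30 min at room temperature, stopped, and read at OD 490 nm. Kit lysis buffer for 1 h serves as the positive control; medium alone is the negative control. Triplicate samples.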

| SMILES | Activity |
| --- | --- |
| Fc1ccc(Nc2nc(Nc3ccc(F)cc3)nc(-c3cn(-c4cccc(-c5nc(-c6ccccc6)c(-c6ccccc6)o5)c4)nn3)n2)cc1 | Non-Toxic |
| Fc1ccc(Nc2nc(Nc3ccc(F)cc3)nc(-c3cn(-c4ccccc4-c4nc(-c5ccco5)c(-c5ccco5)o4)nn3)n2)cc1 | Non-Toxic |

What follows are compounds tested on TIGK (assay: Cytotoxicity against human TIGK cells assessed as reduction in ATP levels after 18 hrs by CellTiterGlo reagent-based assay).
Type: cell-based
Outline: (§2)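 TIGK cells are seeded at 4000/well and grown 24 h, then exposed 18 h to compound. They are washed three times with PBS and treated with CellTiterGlo substrate, 2 min with shaking plus 10 min static. Total ATP is read by luminescence. Reduction is judged against cells in medium with 0.1% DMSO, p<0.05.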

| SMILES | Activity |
| --- | --- |
| Fc1ccc(Nc2nc(Nc3ccc(F)cc3)nc(-c3cn(-c4cccc(-c5nc(-c6ccccc6)c(-c6ccccc6)o5)c4)nn3)n2)cc1 | Dose-dependent effect |

What follows are compounds tested on TIGK (assay: Cytotoxicity against human TIGK cells assessed as reduction in ATP levels at 5 to 20 uM after 18 hrs by CellTiterGlo reagent-based assay).
Type: cell-based
Outline: as §2

| SMILES | Activity |
| --- | --- |
| Fc1ccc(Nc2nc(Nc3ccc(F)cc3)nc(-c3cn(-c4ccc(-c5nc(-c6ccc(F)cc6)c(-c6ccc(F)cc6)o5)cc4)nn3)n2)cc1 | Non-Toxic |

Each compound was assayed on TIGK (assay: Cytotoxicity against human TIGK cells assessed as reduction in ATP levels at 5 to 60 uM after 18 hrs by CellTiterGlo reagent-based assay).
Type: cell-based
Outline: as §2

| SMILES | Activity |
| --- | --- |
| Fc1ccc(Nc2nc(Nc3ccc(F)cc3)nc(-c3cn(-c4ccccc4-c4nc(-c5ccco5)c(-c5ccco5)o4)nn3)n2)cc1 | Non-Toxic |

Each compound was assayed on TIGK (assay: Cytotoxicity against human TIGK cells assessed as increase in LDH release at 5 to 20 uM after 18 hrs by LDH release assay).
Type: cell-based
Outline: as §1

| SMILES | Activity |
| --- | --- |
| Fc1ccc(Nc2nc(Nc3ccc(F)cc3)nc(-c3cn(-c4ccc(-c5nc(-c6ccc(F)cc6)c(-c6ccc(F)cc6)o5)cc4)nn3)n2)cc1 | Non-Toxic |

Each compound was assayed on TIGK (assay: Cytotoxicity against human TIGK cells assessed as reduction in ATP levels at 5 to 40 uM after 18 hrs by CellTiterGlo reagent-based assay).
Type: cell-based
Outline: as §2

| SMILES | Activity |
| --- | --- |
| CCN(CC)c1nc(-c2cn(-c3ccc(-c4nc(-c5ccc(Cl)cc5)c(-c5ccc(Cl)cc5)o4)cc3)nn2)nc(N(CC)CC)n1 | Non-Toxic |

Each compound was assayed on TIGK (assay: Cytotoxicity against human TIGK cells assessed as increase in LDH release at 5 to 40 uM after 18 hrs by LDH release assay).
Type: cell-based
Outline: as §1

| SMILES | Activity |
| --- | --- |
| CCN(CC)c1nc(-c2cn(-c3ccc(-c4nc(-c5ccc(Cl)cc5)c(-c5ccc(Cl)cc5)o4)cc3)nn2)nc(N(CC)CC)n1 | Non-Toxic |

The compounds below were run on TIGK (assay: Cytotoxicity against human TIGK cells assessed as reduction in ATP levels at 60 uM after 18 hrs by CellTiterGlo reagent-based assay).
Type: cell-based
Outline: as §2

| SMILES | Activity |
| --- | --- |
| Fc1ccc(Nc2nc(Nc3ccc(F)cc3)nc(-c3cn(-c4cccc(-c5nc(-c6ccccc6)c(-c6ccccc6)o5)c4)nn3)n2)cc1 | Toxic |

The compounds below were run on Porphyromonas gingivalis (assay: Antibiofilm activity against Porphyromonas gingivalis ATCC 33277 assessed as inhibition of Porphyromonas gingivalis ATCC 33277 adherence to Streptococcus gordonii after 22 hrs by laser scanning confocal microscopic analysis).
Type: functional, organism-based
Outline: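 S. gordonii DL-1, labelled with hexidium iodide and adjusted to OD600 0.8 in PBS, is grown 24 h at 37 °C with shaking under anaerobic conditions on coverslips. Carboxyfluorescein-labelled P. gingivalis (OD600 0.4) is pre-incubated 30 min with compound (final 0–60 μM, 0.1% DMSO) and added, then incubated anaerobically 22 h. After PFA fixation, confocal imaging reads the green/red fluorescence ratio. IC50 is the concentration halving that ratio. Triplicates, three independent experiments.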

| SMILES | IC50 |
| --- | --- |
| COc1ccccc1-c1cn(-c2ccc([S+]([O-])Cc3nc(-c4ccccc4)c(-c4ccccc4)o3)cc2)nn1 (stereo unspecified) | Not Active |
| [O-][S+](Cc1nc(-c2ccccc2)c(-c2ccccc2)o1)c1ccc(-n2cc(-c3ccccc3C(F)(F)F)nn2)cc1 (stereo unspecified) | Not Active |
| O=S(=O)(Cc1nc(-c2ccccc2)c(-c2ccccc2)o1)c1ccc(-n2cc(-c3cccnc3)nn2)cc1 | Not Active |
| Fc1ccc(Nc2nc(Nc3ccc(F)cc3)nc(-c3cn(-c4cccc(-c5nc(-c6ccc(F)cc6)c(-c6ccc(F)cc6)o5)c4)nn3)n2)cc1 | Not Active |
| Fc1ccc(Nc2nc(Nc3ccc(F)cc3)nc(-c3cn(-c4ccccc4-c4nc(-c5ccccc5)c(-c5ccccc5)o4)nn3)n2)cc1 | Not Active |
| [O-][S+](Cc1nc(-c2ccccc2)c(-c2ccccc2)o1)c1ccc(-n2cc(-c3ccc(Oc4ccccc4)cc3)nn2)cc1 (stereo unspecified) | Not Active |
| [O-][S+](Cc1nc(-c2ccccc2)c(-c2ccccc2)o1)c1ccc(-n2cc(-c3cccnc3)nn2)cc1 (stereo unspecified) | Not Active |
| O=S(=O)(Cc1nc(-c2ccccc2)c(-c2ccccc2)o1)c1ccc(-n2cc(-c3ccccc3C(F)(F)F)nn2)cc1 | Not Active |
| [O-][S+](Cc1nc(-c2ccccc2)c(-c2ccccc2)o1)c1ccc(-n2cc(-c3cc(C(F)(F)F)cc(C(F)(F)F)c3)nn2)cc1 (stereo unspecified) | Not Active |

Further lines, results first:

| IC50 | SMILES |
| --- | --- |
| Not Active | CCN(CC)c1nc(-c2cn(-c3ccc(-c4nc(-c5ccccc5)c(-c5ccccc5)o4)cc3)nn2)nc(N(CC)CC)n1 |
| Not Active | COc1ccc(-c2nc(-c3ccc(-n4cc(-c5nc(Nc6ccc(F)cc6)nc(Nc6ccc(F)cc6)n5)nn4)cc3)oc2-c2ccc(OC)cc2)cc1 |
| Not Active | COc1ccc(-c2nc(-c3ccccc3-n3cc(-c4nc(Nc5ccc(F)cc5)nc(Nc5ccc(F)cc5)n4)nn3)oc2-c2ccc(OC)cc2)cc1 |
| Not Active | COc1ccc2cc(-c3cn(-c4ccc([S+]([O-])Cc5nc(-c6ccccc6)c(-c6ccccc6)o5)cc4)nn3)ccc2c1 (stereo unspecified) |
| Not Active | Fc1ccccc1Nc1nc(Nc2ccccc2F)nc(-c2cn(-c3ccc(-c4nc(-c5ccc(Cl)cc5)c(-c5ccc(Cl)cc5)o4)cc3)nn2)n1 |
| Not Active | Fc1ccccc1Nc1nc(Nc2ccccc2F)nc(-c2cn(-c3cccc(-c4nc(-c5ccco5)c(-c5ccco5)o4)c3)nn2)n1 |
| Not Active | CCN(CC)c1nc(-c2cn(-c3cccc(-c4nc(-c5ccc(F)cc5)c(-c5ccc(F)cc5)o4)c3)nn2)nc(N(CC)CC)n1 |
| Not Active | CCN(CC)c1nc(-c2cn(-c3cccc(-c4nc(-c5ccco5)c(-c5ccco5)o4)c3)nn2)nc(N(CC)CC)n1 |
| Not Active | COc1ccc(-c2nc(-c3cccc(-n4cc(-c5nc(Nc6ccc(F)cc6)nc(Nc6ccc(F)cc6)n5)nn4)c3)oc2-c2ccc(OC)cc2)cc1 |
| Not Active | Fc1ccc(Nc2nc(Nc3ccc(F)cc3)nc(-c3cn(-c4ccc(-c5nc(-c6ccccc6)c(-c6ccccc6)o5)cc4)nn3)n2)cc1 |
| Not Active | [O-][S+](Cc1nc(-c2ccccc2)c(-c2ccccc2)o1)c1ccc(-n2cc(-c3ccc(F)cc3)nn2)cc1 (stereo unspecified) |
| Not Active | COc1ccc2cc(-c3cn(-c4ccc(S(=O)(=O)Cc5nc(-c6ccccc6)c(-c6ccccc6)o5)cc4)nn3)ccc2c1 |
| Not Active | CCN(CC)c1nc(-c2cn(-c3ccc(-c4nc(-c5ccco5)c(-c5ccco5)o4)cc3)nn2)nc(N(CC)CC)n1 |
| Not Active | CCCCCc1ccc(-c2cn(-c3ccc([S+]([O-])Cc4nc(-c5ccccc5)c(-c5ccccc5)o4)cc3)nn2)cc1 (stereo unspecified) |
| Not Active | Fc1ccccc1Nc1nc(Nc2ccccc2F)nc(-c2cn(-c3ccc(-c4nc(-c5ccco5)c(-c5ccco5)o4)cc3)nn2)n1 |
| Not Active | Fc1ccccc1Nc1nc(Nc2ccccc2F)nc(-c2cn(-c3ccc(-c4nc(-c5ccccc5)c(-c5ccccc5)o4)cc3)nn2)n1 |
| Not Active | CCN(CC)c1nc(-c2cn(-c3cccc(-c4nc(-c5ccc(OC)cc5)c(-c5ccc(OC)cc5)o4)c3)nn2)nc(N(CC)CC)n1 |
| Not Active | COc1ccc(-c2nc(-c3cccc(-n4cc(-c5nc(Nc6ccccc6F)nc(Nc6ccccc6F)n5)nn4)c3)oc2-c2ccc(OC)cc2)cc1 |
